Experimental data: ChEMBL document CHEMBL4732196, “Structural optimization towards promising β-methyl-4-acrylamido quinoline derivatives as PI3K/mTOR dual inhibitors for anti-cancer therapy: The in vitro and in vivo biological evaluation” (Eur J Med Chem, 2021)
pIC50: −log10 of the molar value. Calls of active or inactive are those of the source. The calls are words filed in the database; no cut-off is given here.

Key:
PC-3 = experiment: Growth inhibition of human PC3 cells after 72 hrs by sulforhodamine B assay; format: functional
[1] = biological target: T1, Serine/threonine-protein kinase mTOR (Homo sapiens, UniProt P42345); experiment: Inhibition of recombinant human N-terminal FLAG-tagged mTOR (1362 to end amino acids) using ULight-4E-BP1 as substrate incubated for 1 hr by LANCE Ultra assay
[2] = biological target: Phosphatidylinositol 4,5-bisphosphate 3-kinase catalytic subunit alpha isoform (Homo sapiens, UniProt P42336); experiment: Inhibition of recombinant human PI3Kalpha using PIP2 as substrate incubated for 1 hr by kinase-glo luminescent assay
U-87 MG = experiment: Growth inhibition of human U87MG cells after 72 hrs by sulforhodamine B assay; format: functional, U-87MG ATCC
U87 [3] = experiment: Inhibition of PI3K in human U87MG cells assessed as suppression of phosphorylation of AKT at Thr308 residue at 25 nM after 3 hrs by Western blot analysis; format: cell-based
Procedure, shortened: (§1)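 U87MG cells seeded at 1×10^6 per well, incubated overnight at 37 °C, 5% CO₂, then treated at various concentrations for 3 h at 37 °C. Western blot for phospho-Akt (Ser473, Thr308), phospho-S6 (Ser235/236) and phospho-4E-BP1 (Thr37/46), with GAPDH as internal control. Bands quantified as mean ± SD, n = 3 biological replicates, versus untreated cells.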

U87 [4] = experiment: Inhibition of PI3K in human U87MG cells assessed as suppression of phosphorylation of AKT at Ser473 residue at 25 nM after 3 hrs by Western blot analysis; format: cell-based; procedure, shortened: as §1
[5] = biological target: T1, Serine/threonine-protein kinase mTOR; experiment: Inhibition of mTOR in human U87MG cells assessed as suppression of phosphorylation of S6 ribosomal at 25 nM after 3 hrs by Western blot analysis; settings: U87
[6] = biological target: T1, Serine/threonine-protein kinase mTOR; experiment: Inhibition of mTOR in human U87MG cells assessed as suppression of phosphorylation of S6 ribosomal at Ser235/236 residues at 25 nM after 3 hrs by Western blot analysis; format: cell-based; settings: U87
Procedure, shortened: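 U87MG cells were seeded at 1×10^6 per well and held overnight at 37 °C, 5% CO2. They were then exposed to a range of inhibitor concentrations for 3 h at 37 °C. Phospho-Akt (Ser473, Thr308), phospho-S6 (Ser235/236) and phospho-4E-BP1 (Thr37/46) were measured by Western blot with GAPDH as loading control. Bands were quantified as mean ± SD of 3 biological replicates against untreated cells.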

[7] = MRT(0 to t) in Sprague-Dawley rat at 5 mg/kg, po; format: ADME, organism-based; settings: in vivo
Procedure, shortened: (§2)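 Male Sprague-Dawley rats (n = 3) received a single 5 mg/kg oral gavage dose formulated as a suspension in 0.5% methylcellulose. Plasma concentration-time curves were recorded and mean PK parameters derived.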

[8] = MRT(0 to infinity) in Sprague-Dawley rat at 5 mg/kg, po; format: ADME, organism-based; settings: in vivo; procedure, shortened: as §2

Phosphatidylinositol 4,5-bisphosphate 3-kinase catalytic subunit alpha isoform, sequence (P42336 whole entry, canonical isoform): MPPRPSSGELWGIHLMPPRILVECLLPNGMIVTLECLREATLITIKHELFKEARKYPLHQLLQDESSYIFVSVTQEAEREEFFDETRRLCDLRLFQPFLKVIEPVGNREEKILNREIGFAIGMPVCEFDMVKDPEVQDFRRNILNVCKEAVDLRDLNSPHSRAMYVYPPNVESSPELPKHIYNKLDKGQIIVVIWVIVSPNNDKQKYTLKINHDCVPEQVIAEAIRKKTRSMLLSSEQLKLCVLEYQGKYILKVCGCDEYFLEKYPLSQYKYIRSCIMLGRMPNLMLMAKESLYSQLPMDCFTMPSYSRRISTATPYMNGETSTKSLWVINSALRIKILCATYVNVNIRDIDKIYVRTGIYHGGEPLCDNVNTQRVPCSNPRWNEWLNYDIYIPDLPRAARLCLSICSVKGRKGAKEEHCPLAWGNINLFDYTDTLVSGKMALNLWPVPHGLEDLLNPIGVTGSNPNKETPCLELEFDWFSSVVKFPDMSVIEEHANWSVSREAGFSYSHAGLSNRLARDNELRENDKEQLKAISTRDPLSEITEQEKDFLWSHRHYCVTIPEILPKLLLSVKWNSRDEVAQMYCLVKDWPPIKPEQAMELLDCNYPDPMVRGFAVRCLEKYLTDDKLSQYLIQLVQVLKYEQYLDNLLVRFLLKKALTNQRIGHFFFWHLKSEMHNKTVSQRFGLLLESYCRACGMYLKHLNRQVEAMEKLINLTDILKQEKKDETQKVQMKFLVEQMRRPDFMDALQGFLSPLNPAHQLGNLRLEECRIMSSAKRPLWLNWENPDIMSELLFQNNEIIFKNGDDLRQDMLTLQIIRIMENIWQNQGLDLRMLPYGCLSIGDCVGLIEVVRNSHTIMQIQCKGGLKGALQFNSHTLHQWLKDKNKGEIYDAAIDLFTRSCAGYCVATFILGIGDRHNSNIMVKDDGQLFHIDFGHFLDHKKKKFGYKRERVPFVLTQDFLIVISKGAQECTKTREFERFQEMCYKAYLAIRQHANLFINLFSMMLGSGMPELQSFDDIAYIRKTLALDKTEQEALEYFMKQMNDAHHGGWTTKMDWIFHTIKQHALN

| GI50 (PC-3) [nM] | pIC50 [1] | pIC50 [2] | GI50 (U-87 MG) [nM] | inhibition [5] | inhibition [6] | MRT last [7] [h] | MRT inf [8] [h] | Compound | inhibition (U87 [3]) | inhibition (U87 [4]) |
| --- | --- | --- | --- | --- | --- | --- | --- | --- | --- | --- |
| 1080 | 8.21 | 8.85 | 600 | – | – | – | – | COc1ncc(-c2ccc3nccc(/C(C)=C/C(=O)N4CCC(O)CC4)c3c2)cc1NS(=O)(=O)c1ccc(F)cc1F | – | – |
| 8020 | 6.85 | 7.64 | > 10000 | – | – | – | – | COc1ncc(-c2ccc3nccc(/C(C)=C\C(=O)N4CCOCC4)c3c2)cc1NS(=O)(=O)c1ccc(F)cc1F | – | – |
| 1160 | 8.68 | 8.92 | 390 | – | – | – | – | COc1ncc(-c2ccc3nccc(/C(C)=C/C(=O)N4CCCC4)c3c2)cc1NS(=O)(=O)c1ccc(F)cc1F | – | – |

Further lines, the compound ahead of its results:

| Compound | GI50 (PC-3) [nM] | pIC50 [1] | pIC50 [2] | GI50 (U-87 MG) [nM] | inhibition [5] | inhibition [6] | MRT last [7] [h] | MRT inf [8] [h] | inhibition (U87 [3]) | inhibition (U87 [4]) |
| --- | --- | --- | --- | --- | --- | --- | --- | --- | --- | --- |
| COc1ncc(-c2ccc3nccc(/C(C)=C/C(=O)N4CCOCC4)c3c2)cc1NS(=O)(=O)c1ccc(F)cc1F | 1670 | 8.48 | 8.96 | 610 | – | – | – | – | – | – |
| COc1ncc(-c2ccc3nccc(-c4ccnnc4)c3c2)cc1NS(=O)(=O)c1ccc(F)cc1F [OMIPALISIB] | 250 | – | – | 220 | Active | Active | – | – | Active | Active |
| COc1ncc(-c2ccc3nccc(/C(C)=C/C(=O)N(C)CCO)c3c2)cc1NS(=O)(=O)c1ccc(F)cc1F | 290 | 8.77 | 8.82 | 380 | – | – | – | – | – | – |
| COc1ncc(-c2ccc3nccc(/C=C/C(=O)N4CCN(C)CC4)c3c2)cc1NS(=O)(=O)c1ccc(F)cc1F | 450 | 8.49 | 8.98 | 220 | – | – | 1.89 | 2.59 | – | – |
